Experimental data as given in ChEMBL document CHEMBL3997798, “Novel Selective Estrogen Receptor Downregulators (SERDs) Developed against Treatment-Resistant Breast Cancer” (J Med Chem, 2017).

Legend:
[1] = Oral bioavailability in rat; format: ADME, organism-based; conditions: in vivo
Plasma = assay: Drug uptake in mouse plasma at 100 mg/kg, po via gavage at 0.5 to 4 hrs post dose by LC-MS/MS analysis; format: ADME, organism-based; conditions: in vivo
Procedure, shortened: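 Plasma concentrations in mice were measured at 0.5 and 4 h after a 100 mg/kg oral dose given as a 0.5% CMC suspension.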

bioavailability [1] [%]	Drug uptake (Plasma)	Structure (SMILES)
> 60		Oc1ccc2c(c1)CC[C@H](c1ccccc1)[C@@H]2c1ccc(OCCN2CCCC2)cc1 [LASOFOXIFENE]
	Active	Cc1cc(Cl)cc(C)c1C(=O)c1sc2cc(O)ccc2c1Oc1ccc(/C=C/C(=O)O)cc1
	Active	Cc1cc(F)cc(C)c1C(=O)c1sc2cc(O)ccc2c1Oc1ccc(/C=C/C(=O)O)cc1 [RINTODESTRANT]
	Active	Cc1ccc(C(=O)c2sc3cc(O)ccc3c2Oc2ccc(/C=C/C(=O)O)cc2)c(C)c1
